Laboratory results: ChEMBL document CHEMBL2040804, “A SAR study on a series of synthetic lipophilic chalcones as inhibitor of transcription factor NF-κB” (Eur J Med Chem, 2012)

Experiments:
Format in all cases: cell-based
RAW264.7 [1] = assay: Cytotoxicity against mouse RAW264.7 cells by MTT assay
[2] = Inhibition of LPS-induced NF-kappaB activation in mouse RAW264.7 cells transfected with IKKbeta-pSV-b-galactosidase control vector after 20 hrs by secretory alkaline phosphatase assay
Method in brief: (§1)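 RAW 264.7 cells stably carrying a pNF-κB-SEAP-NPT reporter were transfected by lipofectamine with a constitutively active IKKβ vector plus pSV-β-galactosidase control vector. Cells were treated with samples for 20 h. Culture medium aliquots were heated at 65 °C for 5 min and reacted with 4-methylumbelliferyl phosphate in the dark. SEAP fluorescence was read at ex 360/em 449 nm and normalized to β-galactosidase activity.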

RAW264.7 [3] = assay: Inhibition of LPS-induced NF-kappaB activation in mouse RAW264.7 cells transfected with IKKbeta-pSV-b-galactosidase control vector at 30 uM after 20 hrs by secretory alkaline phosphatase assay; method in brief: as §1

IC50 [2]	SMILES	IC50 (RAW264.7 [1])	inhibition (RAW264.7 [3])
> 30 µM	CCCCCCOc1cccc(O)c1C(=O)/C=C/c1ccc(O)cc1	> 30 µM	15%
> 30 µM	CCCCCCCCCCCCCCCCCCOc1cccc(O)c1C(=O)/C=C/c1ccc(O)cc1	> 30 µM	22%
5 µM	CCCCCCCCOc1cccc(O)c1C(=O)/C=C/c1ccc(O)cc1	> 30 µM	100%
> 30 µM	CCCCCCCCCCCCCCCCOc1cccc(O)c1C(=O)/C=C/c1ccc(O)cc1	> 30 µM	42%
2.7 µM	CCCCCCCCCCOc1cccc(O)c1C(=O)/C=C/c1ccc(O)cc1	> 30 µM	100%
9.4 µM	CCCCCCCCCCCCOc1cccc(O)c1C(=O)/C=C/c1ccc(O)cc1	> 30 µM	100%
> 30 µM	CCCCC/C=C\CCCCOc1cccc(O)c1C(=O)/C=C/c1ccc(O)cc1	> 30 µM	8%
> 30 µM	CCCCCCCCCCOc1cccc(O)c1C(=O)/C=C/c1ccc(C)cc1	> 30 µM	8%
> 30 µM	CCCCCCCCCCOc1cccc(O)c1C(=O)/C=C/c1cccc(O)c1	> 30 µM	22%
> 30 µM	O=C(/C=C/c1ccc(O)cc1)c1c(O)cccc1OCC1CCCCC1	> 30 µM	60%

Further lines, the compound ahead of its results:

SMILES	IC50 [2]	IC50 (RAW264.7 [1])	inhibition (RAW264.7 [3])
CCCCCCOc1cccc(O)c1C(=O)/C=C/c1ccc(OCCCCC)cc1	> 30 µM	> 30 µM	17%
CCCCCCCCCCOc1cccc(O)c1C(=O)/C=C/c1ccccc1O	> 30 µM	> 30 µM	45%
CCCCCCCCCCOc1cccc(O)c1C(=O)/C=C/c1ccc(Cl)c(Cl)c1	> 30 µM	> 30 µM	26%
CCCCCCCCCCOc1cccc(O)c1C(=O)/C=C/c1ccc(OC)cc1	> 30 µM	> 30 µM	18%
CCCCCCCCCCCCOc1cccc(O)c1C(=O)CCc1ccc(O)cc1	> 30 µM	> 30 µM	52%
CCCCCCCCCCCCCCOc1cccc(O)c1C(=O)/C=C/c1ccc(O)cc1	4.2 µM	> 30 µM	100%
CCCCCCCCCCCCOc1cccc(O)c1C(O)CCc1ccc(O)cc1 (configuration not stated)	> 30 µM	> 30 µM	80%
CCCCCCCCCCCCCCOc1cccc(O)c1C(=O)/C=C/c1ccc(OCCCCCCCCCCCCC)cc1	> 30 µM	> 30 µM	10%
CCCCCCCCC(CCCCCC)CCOc1cccc(O)c1C(=O)/C=C/c1ccc(O)cc1 (configuration not stated)	9.6 µM	> 30 µM	100%
CCCCCCCCCCCCCCOc1ccc(C(=O)/C=C/c2ccc(O)cc2)c(O)c1	29 µM	> 30 µM	50%
CCCCCCCCCCOc1cccc(O)c1C(=O)/C=C/c1cc(OC)c(O)c(OC)c1	> 30 µM	> 30 µM	53%
CC(C)CCOc1cccc(O)c1C(=O)/C=C/c1ccc(O)cc1	10 µM	> 30 µM	100%
O=C(/C=C/c1ccc(O)cc1)c1c(O)cccc1OCc1ccccc1	> 30 µM	> 30 µM	28%
CCCCCCCCCCOc1cccc(O)c1C(=O)/C=C/c1ccc(O)c(Cl)c1	9.6 µM	> 30 µM	100%
